The list is not random: actives were taken first. Their share in the collection is about 1.8%.
PME-1 inh: blocks human protein phosphatase methylesterase 1. inhibition, % at 5.9 µM. AID 2130. recombinant PME-1, FP-Rh probe fluorescence polarization. Q9Y570. 320,000 tested, 0.53% active;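 active means inhibition above the campaign mean of all compounds plus 3 SD, cut at about 26% in these data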;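 further: competitive labeling of PME-1 active site by serine hydrolase directed probe; 0% = PME-1 with DMSO and 100% = wells lacking PME-1 enzyme; inhibitors block probe labeling so polarization falls and inhibition rises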
Target sequence (Q9Y570 whole entry, looked up): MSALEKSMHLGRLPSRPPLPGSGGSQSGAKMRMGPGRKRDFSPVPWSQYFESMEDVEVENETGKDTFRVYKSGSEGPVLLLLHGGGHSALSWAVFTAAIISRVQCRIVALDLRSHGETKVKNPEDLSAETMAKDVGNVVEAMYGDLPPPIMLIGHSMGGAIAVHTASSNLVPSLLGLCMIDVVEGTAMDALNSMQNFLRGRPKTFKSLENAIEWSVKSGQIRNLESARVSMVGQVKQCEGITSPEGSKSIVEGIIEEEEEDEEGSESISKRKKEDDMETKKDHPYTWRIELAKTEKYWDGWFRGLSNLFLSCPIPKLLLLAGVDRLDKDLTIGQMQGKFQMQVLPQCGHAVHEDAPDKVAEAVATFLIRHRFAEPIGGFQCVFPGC
mABHD4 FP: inhibits mouse alpha/beta hydrolase domain 4; inhibition, % at 8.92 µM; 370,000 tested, 0.54% active; purified mABHD4, FP-Rh probe fluorescence polarization; Q8VD66;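 active means inhibition exceeding the mean over every tested compound plus 3 SD, cut at about 30% in these data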;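 further: 0% = plate median of compound wells and 100% = S159A mutant with DMSO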
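assay system = mABHD4 protein | compound dosing = single nominal dose of 8.92 µM, 0.89% DMSO final | read-out basis = percent inhibition of probe binding, normalized to plate controls | schedule = Enzyme–compound pre-incubation 45 min, then probe 60 min, both 25 °C | detection = fluorescence polarization, excitation 525 nm, emission 598 nm, BODIPY TMR filters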
Fam108B inh: Fam108B inhibition, counter-screen for RBBP9 inhibitors; inhibition, % at 9.51 µM; 300,000 tested, 0.33% active; AID 1947; recombinant Fam108B, FP-Rh probe fluorescence polarization;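 active means inhibition above the screen mean inhibition plus 3 SD, computed separately per campaign, cut at about 18% in these data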;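 further: inhibitors lower polarization as less probe binds the enzyme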
TCR CD3 inh: blocks the human TCR-CD3 interaction; TAMRA-labeled TCR probe fluorescence, biochemical; inhibition, % at 9.4 µM; 360,000 tested, 0.37% active;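 further: recombinant mutant TCR 2C K166C tagged with TAMRA read by polarization; 0% = receptor in buffer alone and 100% = receptor with positive control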
HTRA1 inhibitor: inhibitors of human serine peptidase HTRA1; recombinant HTRA1, FP-rhodamine activity-based probe, fluorescence polarization; 340,000 tested, 0.5% active; inhibition, % at 5.96 µM; in the data active means inhibition above about 36%;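 further: 0% = enzyme with DMSO and 100% = wells lacking enzyme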
SIAE inh: inhibitors of human sialic acid acetylesterase SIAE | Q9HAT2 | SIAE FP-Rh probe binding, fluorescence polarization | inhibition, % at 9.66 µM | 370,000 tested, 0.69% active | AID 1053197;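 active means inhibition above a cutoff: mean of compounds within the control limits plus 3 SD of those, cut at about 17% in these data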;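 further: 0% = plate median of compound wells and 100% = probe without SIAE protein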
Fam108b confirm: Fam108b (mouse) hydrolase inhibition, confirmation assay; shares compounds with Fam108B inh; 930 tested, 44% active; inhibition, % at 9.51 µM; recombinant Fam108b, FP-Rh probe fluorescence polarization;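 active means inhibition above a limit from the primary screen, the mean over all compounds plus 3 SD, cut at about 19% in these data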;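 further: 0% = median of active Fam108b wells and 100% = catalytically dead S170A mutant; inhibitors free the probe so polarization falls as inhibition rises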
Fam108b ABPP HTS: inhibits mouse Fam108b in gel-based ABPP | shares compounds with Fam108B inh | 260 tested, 44% active | recombinant Fam108b, fluorophosphonate probe | inhibition, % at 20 µM; in the data active means inhibition above about 40%
HTRA1 conf: confirmation of human HTRA1 inhibitors; shares compounds with HTRA1 inhibitor; recombinant HTRA1, FP-rhodamine activity-based probe, fluorescence polarization; inhibition, % at 5.96 µM; 1,600 tested, 66% active;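 active means mean inhibition over three repeats above a set limit taken from the earlier primary screen, cut at about 37% in these data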;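 further: 0% = HTRA1 with DMSO and 100% = wells lacking HTRA1; inhibitors block probe binding so polarization drops and inhibition rises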
BSA probe FL: interferes with TAMRA-BSA probe, flagging TCR-CD3 hits; shares compounds with TCR CD3 inh; TAMRA-labeled BSA probe fluorescence counterscreen; inhibition, % at 9.4 µM; 1,200 tested, 10% active; in the data active means inhibition above about 23%;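 further: 0% = buffer low control and 100% = reference high control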
TCR-CD3 inh conf: TCR-CD3 interaction inhibition, confirmation; shares compounds with TCR CD3 inh; TAMRA-labeled TCR probe fluorescence binding assay; inhibition, % at 9.4 µM; 1,200 tested, 48% active
ABHD4 confirm: confirmation of mouse ABHD4 inhibitors | shares compounds with mABHD4 FP | purified mABHD4, FP-Rh probe fluorescence polarization | inhibition, % at 8.92 µM | 1,800 tested, 55% active | AID 720658;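 active means mean inhibition across replicates above the hit cutoff set in the primary screen, cut at about 30% in these data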;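 further: 0% = wild-type ABHD4 with DMSO and 100% = catalytically dead S159A mutant with DMSO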
SIAE confirm: human SIAE inhibition, confirmation; AID 1117263; shares compounds with SIAE inh; 2,300 tested, 13% active; inhibition, % at 9.66 µM; SIAE FP-Rh activity-based probe, fluorescence polarization;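 active means mean inhibition of the replicates above the hit cutoff set in the primary screen, cut at about 17% in these data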;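 further: 0% = SIAE with DMSO and probe and 100% = probe without SIAE; inhibitors lower polarization as more probe stays unbound to SIAE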
* = called active by the depositor; / = not tested or not shown; + = active, no number. Unless noted, no stated cut-off is given here; in the data, active means inhibition above about 19%; inactive means the rest.

SMILES	PME-1 inh	mABHD4 FP	Fam108B inh	TCR CD3 inh	HTRA1 inhibitor	SIAE inh	Fam108b confirm	SIAE confirm	others
CCC(=O)NC(c1cc(Cl)c2ccccc2c1O)C(C)C (configuration not stated)	0	-4	/	0	-15	-11	/	/
CSc1ccc(NC(=O)C(C)N2CCN(C)CC2)cc1 (configuration not stated)	0	19	0	-7	4	5	/	/
COC(=O)[C@]12C[C@H](CC(=O)N3CCN(C(=O)c4ccco4)CC3)C(=O)N(Cc3ccc(Cl)cc3Cl)C1=C[C@H](C1CCCC1)O[C@@H]2C	/	-5	/	/	/	-5	/	/
Cc1ccc(S(=O)(=O)Nc2cccnc2Oc2ccc(Cl)cc2)cc1	6	-7	1	-9	-1	-3	/	/
Cc1ccc(-c2nc(Nc3ccc(O)cc3)c3ccccc3n2)cc1	41*	6	35*	-1	10	17*	3	-22
CCCCCCCCN1C(=O)[C@@H](CC(=O)NCc2ccc(C)o2)C[C@@]2(C(=O)OC)C1=C[C@H](COCc1ccccc1)O[C@@H]2C	/	5	/	/	/	5	/	/
Fc1ccc2nc(Nc3nc4cc5c(cc4s3)OCCO5)sc2c1	72*	12	21*	-8	-15	32*	12	6
Cc1ccc(NC(=O)OCCCN2C(=O)CCC23CCC(C)CC3)cc1 (configuration not stated)	/	-2	/	/	/	8	/	/
Cn1c2ccccc2c2cc(/C=N/NC(=O)c3cc(O)ccc3O)ccc21	50*	52*	46*	43*	64*	50*	40*	5	HTRA1 conf=64*;BSA probe FL=-18;TCR-CD3 inh conf=23*;ABHD4 confirm=0
O=C(Nc1cccc(Cl)c1)c1cc(N=Nc2ccc([N+](=O)[O-])cc2Cl)ccc1O	22	33*	26*	-8	16	22*	-1	/	ABHD4 confirm=70*
O=C1N=c2ccc(Br)cc2=C1c1sc(=O)[nH]c1O	-7	/	13	/	/	/	/	/
O=[N+]([O-])c1ccc(/C=N/Nc2ccnc3cc(Cl)ccc23)o1	18	17	19*	-33	22	20*	10	5
CCN=c1scc(C)n1/N=C/c1cc(Br)c(O)c(Br)c1	6	55*	21*	3	27	12	9	/	ABHD4 confirm=66*
CC(=O)Nc1ccc2[nH]c(C)cc(=O)c2c1	1	3	-1	-2	9	-2	/	/
CCCCCC(=O)Nc1ccc(-c2csc(C)n2)cc1	2	-4	-3	-5	-6	3	/	/
COCCCNc1c2c3c(cccc3[nH]c1=O)C(=O)c1ccccc1-2	124*	109*	106*	172*	126*	-6	131*	/	Fam108b ABPP HTS=0;HTRA1 conf=120*;BSA probe FL=+;TCR-CD3 inh conf=185*;ABHD4 confirm=178*
COc1cc(/C=N/NC(=O)CCn2c3ccccc3c3ccccc32)ccc1O	13	-6	24*	0	-11	18*	2	12
CCOc1ccc(NC(=O)Nc2cc(-c3ccccc3)sc2C(=O)OC)cc1	34*	3	22*	8	0	29*	18	-5
CCN(CC(=O)Nc1c(C(=O)OC)[nH]c2ccc(Cl)cc12)c1ccc2c(c1)OCO2	40*	22	21*	-2	13	21*	8	13

Bioassay records from PubChem BioAssay.
